Screening results from PubChem.
ARFGAP1 inh: rat ARFGAP1 inhibition; Q62848; Arfgap1-stimulated ARF1 GTP hydrolysis, GDP FP detection; inhibition, % at 16.5 µM; hit rate 0.26% among 360,000; AID 651572;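 active means inhibition above a per-plate limit, mean inhibition of low control wells plus 3 SD, cut at about 25% in these data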;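 further: 0% = DMSO wells with enzyme and 100% = wells lacking Arfgap1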
Target sequence (Q62848 1-136 limits assumed): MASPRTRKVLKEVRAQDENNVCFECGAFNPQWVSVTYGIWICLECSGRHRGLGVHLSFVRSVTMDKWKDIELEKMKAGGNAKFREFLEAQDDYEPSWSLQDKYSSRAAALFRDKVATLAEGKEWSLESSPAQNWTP
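Repeats: one replicate per compound; assay system: rat Arfgap1 catalytic domain, aa 1-136; times: enzyme reaction 120 min at 25 °C after 20 min preincubation; detection: FP of antibody-bound GDP Alexa 633 tracer, ex 620/em 688 nm; benchmarks: high control wells lacking Arfgap1, low control full reaction with DMSO; reagent: human ARF1(Δ1-17)-GTP substrate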
LEDGF integ inh: blocks HIV-1 LEDGF/p75-dependent DNA integration; AID 743269; hit rate 0.64% among 370,000; inhibition, % at 3.7 µM; TR-FRET IN-LEDGF/p75 DNA integration, Eu/Cy5;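 active means inhibition above the screen-wide mean plus 3 SD, cut at about 13% in these data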;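 further: signal is the Cy5 over europium emission ratio at 671 and 618 nm; 0% = plate median of compound wells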
MBD2 DNA inh: blocks human MBD2 binding to methylated DNA; TR-FRET, MBD2 binding to methylated oligonucleotide; inhibition, % at 4.4 µM; hit rate 0.31% among 370,000; in the data active means inhibition above about 13%
TCR-CD3 inh: blocks the human TCR-CD3 interaction; TAMRA-labeled TCR probe fluorescence, biochemical; AID 651800; hit rate 0.37% among 360,000; inhibition, % at 9.4 µM;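 further: recombinant mutant TCR 2C K166C tagged with TAMRA read by polarization; 0% = receptor in buffer alone and 100% = receptor with positive control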
UHRF1 MBD2 ctr: human UHRF1 methylated DNA binding inhibitors | Q96T88 | hit rate 0.75% among 370,000 | inhibition, % at 4.4 µM | UHRF1 binding to methylated oligo, TR-FRET; in the data active means inhibition above about 21%;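 further: UHRF1 SRA domain binding a hemimethylated CpG hairpin DNA probe; 0% = median of test compound wells and 100% = reference inhibitor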
ASAP1 inh: inhibitors of human ASAP1 ArfGAP activity | Q9ULH1 | ASAP1-stimulated ARF1 GTP hydrolysis, GDP FP detection | inhibition, % at 16.5 µM | hit rate 0.19% among 360,000; in the data active means inhibition above about 25%;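 further: 0% = vehicle with enzyme and substrate and 100% = no enzyme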
Target sequence (Q9ULH1 325-724 limits assumed): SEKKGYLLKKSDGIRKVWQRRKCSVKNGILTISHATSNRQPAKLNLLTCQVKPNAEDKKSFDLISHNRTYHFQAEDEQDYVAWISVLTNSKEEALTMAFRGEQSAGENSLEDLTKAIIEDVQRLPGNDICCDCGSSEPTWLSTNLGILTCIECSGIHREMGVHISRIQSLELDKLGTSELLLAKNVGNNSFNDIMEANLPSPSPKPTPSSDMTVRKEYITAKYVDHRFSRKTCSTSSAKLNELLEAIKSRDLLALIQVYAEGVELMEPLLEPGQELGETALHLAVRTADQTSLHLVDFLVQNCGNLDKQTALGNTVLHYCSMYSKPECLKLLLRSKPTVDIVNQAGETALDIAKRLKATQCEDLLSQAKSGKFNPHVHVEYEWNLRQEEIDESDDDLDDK
BSA probe FL: interferes with TAMRA-BSA probe, flagging TCR-CD3 hits; shares compounds with TCR-CD3 inh; TAMRA-labeled BSA probe fluorescence counterscreen; inhibition, % at 9.4 µM; hit rate 10% among 1,200; in the data active means inhibition above about 23%;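 further: 0% = buffer low control and 100% = reference high control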
TCR-CD3 inh conf: TCR-CD3 interaction inhibition, confirmation; inhibition, % at 9.4 µM; AID 652036; TAMRA-labeled TCR probe fluorescence binding assay; hit rate 48% among 1,200; shares compounds with TCR-CD3 inh
The depositor's hits bear a star; . = no result shown. In the library only some 2% were active in any assay of this set; here they are far more common. Unless noted, no stated cut-off is given here; in the data, active means inhibition above about 19%; inactive means the rest.

SMILES	ARFGAP1 inh	LEDGF integ inh	MBD2 DNA inh	TCR-CD3 inh	UHRF1 MBD2 ctr	ASAP1 inh	BSA probe FL	TCR-CD3 inh conf
C=CCc1cc(C(=O)N2CCCCC2)ccc1O	2	-3	-4	6	-2	10	.	.
COc1ccc(S[C@]2(C(=O)N3CCN(c4ncccn4)CC3)CC(=O)N[C@@H]2c2ccc(OC)cc2)cc1	.	3	-2	.	1	.	.	.
O=C(NNC(=O)c1cc(Cl)ccc1O)c1cccc(S(=O)(=O)N2CCOCC2)c1	-5	-9	0	43*	-3	7	-11	31*
COc1cccc(Nc2nc(C(N)Cc3ccccc3)cs2)n1 (stereo not given)	4	11	-8	1	-1	1	.	.
O=C(CSc1nnc(-c2ccccc2)n1Cc1ccccc1)NNC(=O)c1ccccc1O	0	-6	-5	58*	-1	2	-1	54*
O=C(CSc1nnc(-c2ccccc2O)n1Cc1ccccc1)NNC(=O)c1ccccc1O	-6	-4	2	54*	-1	-12	-3	45*
O=C(NNC(=S)NC(=O)c1cccnc1)c1ccc(F)cc1	-5	-3	1	23*	-3	3	-2	28*
CCOC(=O)[C@]12CCCC=C1N(CCCOC)C(=O)[C@@H]2CC(=O)NCCCCc1ccccc1	.	3	-6	.	-2	.	.	.
COc1cc(C2NC(=O)CCC2[N+](=O)[O-])cc(OC)c1OC (stereo not given)	2	-4	5	23*	3	-3	-2	-3
Cc1c(N2C(=O)CSC2c2ccccc2)c(=O)n(-c2ccccc2)n1C (stereo not given)	4	-1	-1	3	2	-10	.	.
O=C(NC(NC(=S)Nc1cccc(Cl)c1)C(Cl)(Cl)Cl)OCc1ccccc1 (stereo not given)	5	4	0	24*	1	7	6	4
O=[n+]1c2c(n([O-])c3cc(F)c(N4CCCC4)cc31)CCCC2	-1	3	-31	23*	-29	-4	30*	28*
COc1cccc(NC(=O)CN(C)CC(=O)Nc2ccc(C)c(S(=O)(=O)N3CCOCC3)c2)c1	14	-2	-4	-2	2	3	.	.
Cc1cc2c(nc1C)CCCN2Cc1ccccn1	-12	0	1	39*	-4	-4	39*	34*
COc1cc(C2C(C#N)=C(N)N(N(C)C)C3=C2C(=O)CCC3)ccc1O (stereo not given)	9	2	-5	3	0	-7	.	.
O=C(CCNC(=O)c1ccc(Br)cc1)Nc1cccc(S(=O)(=O)N2CCCCCC2)c1	12	-1	2	-2	0	-1	.	.
Cc1cc(C)cc(N(CC(=O)Nc2ccc(-c3nc4ccc(C)cc4s3)cc2)S(C)(=O)=O)c1	-3	-1	-6	49*	1	10	19	32*
O=[N+]([O-])c1ccc(Cl)c(CN2CCN(c3ncc(Cc4ccccc4)cn3)CC2)c1	-1	-1	-2	-5	3	1	.	.
O=S(=O)(c1ccc(NC(=S)NCCC(c2ccccc2)c2ccccc2)cc1)N1CCOCC1	12	1	-2	33*	1	14	14	18
O=C(Nc1ccc2c(c1)OCO2)C1COc2ccccc2O1 (stereo not given)	-2	0	-5	48*	-2	-15	-1	-2
[C-]#[N+][C@H](O[C@@H]1O[C@H](CO)[C@@H](O)[C@H](O)[C@H]1O)c1ccccc1	3	-5	-2	-9	-1	2	.	.
Cn1c(SCC(=O)NNC(=O)c2ccccc2O)nnc1-c1ccccc1	0	-11	-2	48*	-4	5	-6	42*
O=C(N/N=C/c1cc(Cl)cc([N+](=O)[O-])c1O)c1ccc2c(c1)OCO2	-12	-7	0	41*	-3	-4	-18	47*
COc1ccc(-c2cn(-c3ccc(Cl)cc3)c3[n+]2CCCCC3)cc1	4	1	0	34*	-1	-8	-6	0
CCCCc1ccc(-c2noc(CCC(=O)NCC)n2)cc1	.	0	-10	.	-2	.	.	.
SMILES	ARFGAP1 inh	LEDGF integ inh	MBD2 DNA inh	TCR-CD3 inh	UHRF1 MBD2 ctr	ASAP1 inh	BSA probe FL	TCR-CD3 inh conf
CN1C(=O)C(C(=O)Nc2ccccc2F)c2ccccc21 (stereo not given)	8	3	-5	19*	1	-8	-2	1
Cc1cc2cc(CNC(=O)c3ccc(S(=O)(=O)N4CCCCC4)cc3)ccc2[nH]1	14	0	-4	20*	-4	21	-2	-2
Cn1c(=O)n(Cc2ccccc2)c2ccccc21	-2	-5	2	-8	1	6	.	.
C=C(C)C1CC=C(C)/C(=N/NC(=O)c2ccoc2C)C1 (stereo not given)	-2	0	-1	-2	0	-8	.	.
O=C(COC(=O)c1ccc(F)cc1F)Nc1ccc(S(=O)(=O)N2CCOCC2)cc1	4	0	5	4	-2	2	.	.
CC(=O)Nc1ccc(S(=O)(=O)NCc2ccc3c(c2)cc(C)n3C)cc1	10	-4	-11	54*	0	12	-1	1
CCC(Sc1nc2ccccc2[nH]1)C(=O)Nc1ccc(NC(C)=O)cc1 (stereo not given)	-7	-1	2	4	-1	6	.	.
O=C(/C=C/c1cccs1)Nc1ccc(N2CCOCC2)c(S(=O)(=O)Nc2ccccc2Cl)c1	4	-3	-1	1	0	8	.	.
CCCC(=O)NC(=S)Nc1ccc(C(C)=O)cc1	13	1	-3	6	-2	5	.	.
Nn1c(SCc2ccc([N+](=O)[O-])cc2)nnc1-c1n[nH]c2c1CCC2	.	1	-2	.	0	.	.	.
O=C1C(N2CCOCC2)=Cc2cccc3cccc1c23	2	7	-22	87*	-14	-2	70*	47*
C[C@H]1CN([C@@H](C)CO)C(=O)c2cc(C#Cc3ccccn3)cnc2O[C@@H]1CN(C)Cc1ccccc1	10	0	-4	4	0	-6	.	.
COc1ccc(N(C)S(=O)(=O)c2ccc(Cl)c(C(=O)NNC(=O)c3ccccc3O)c2)cc1	0	-7	1	26*	-3	-15	3	18
O=C(CSc1ccccc1)NNC(=O)c1ccccc1O	-1	-13	5	19*	4	0	-10	26*
O=C(NCCN1CCN(Cc2ccccc2)CC1)c1ccc(CS(=O)(=O)c2c(Cl)cccc2Cl)o1	-5	-1	1	-3	-3	-2	.	.
CCc1cnc(Nc2nc(C(N)Cc3ccc(Cl)cc3)cs2)nc1 (stereo not given)	16	4	1	-10	2	-10	.	.
COc1ccc(NS(=O)(=O)c2cccc(C(=O)NNC(=O)c3ccccc3O)c2)cc1	-10	-14	5	28*	0	-3	-16	16
